IDH1 mut inh: inhibitors of IDH1 R132H reductase, primary screen, biochemical, plate reader, single point | Isocitrate dehydrogenase [NADP] cytoplasmic (Homo sapiens), O75874 | inhibition, % at 10 µM | AID 624101, 2012 | actives 0.18% (n = 70,000) | diaphorase/resazurin fluorescence, 60 min; in the data active means inhibition above about 34%; inconclusive means no clear call, values can overlap the other calls; inactive means below about 11%;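 further: 0% = DMSO and 100% = no enzyme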
Pf Dd2 growth: P. falciparum Dd2 growth inhibitors, primary screen, SYBR Green fluorescence, single dose replicates; activity change, % at 10 µM; actives 2.3% (n = 94,000); AID 1159554, 2015; 72 h; active compounds read low; in the data active means activity change below about -80%; inconclusive means no clear call, values can overlap the other calls
GASC1 inh: inhibitors of GASC-1 (KDM4C) histone demethylase, primary screen, biochemical, single concentration HTS; GST-KDM4C 2-372, H3K9me3 peptide, LANCE TR-FRET; inhibition, % at 12.5 µM; actives 0.15% (n = 96,000); Lysine-specific demethylase 4C (Homo sapiens), Q9H3R0;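 active means mean replicate inhibition above about 25%, with at least 55% of replicates also reaching it, limit read from the data, passing the limit was not always enough; inconclusive means only one of those two conditions met; inactive means neither condition met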
Target sequence (Q9H3R0 2-372 limits assumed): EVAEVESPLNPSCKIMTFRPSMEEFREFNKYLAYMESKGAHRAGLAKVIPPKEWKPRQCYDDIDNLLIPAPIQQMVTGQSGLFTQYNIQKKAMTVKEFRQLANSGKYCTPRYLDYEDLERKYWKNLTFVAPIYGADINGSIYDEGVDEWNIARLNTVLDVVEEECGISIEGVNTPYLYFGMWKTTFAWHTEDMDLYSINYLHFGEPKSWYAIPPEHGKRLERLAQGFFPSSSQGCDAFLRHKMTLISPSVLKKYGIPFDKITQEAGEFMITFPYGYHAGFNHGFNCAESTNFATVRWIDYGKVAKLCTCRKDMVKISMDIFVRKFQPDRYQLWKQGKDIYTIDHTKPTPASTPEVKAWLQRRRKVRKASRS
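Assay system: GST-GASC-1 enzyme fragment 2-372 | Amount: 10 nM enzyme | Medium: HEPES buffer, pH 7.5, plus ascorbate | Reagent: H3K9me3 peptide substrate, Fe(II), 2-oxoglutarate | Doses: Single-point compound screen | Incubation: 30 min demethylation and 1 h detection at room temperature | Measured by: LANCE TR-FRET, excitation 340 nm, emissions 618 and 671 nm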
T cruzi growth-1: T. cruzi intracellular proliferation inhibitors, primary screen, cell-based, beta-gal Tulahuen parasites, NIH3T3 host, luminescence | T. cruzi beta-gal in NIH3T3, GalScreen luminescence, 90 h | inhibition, % at 8.34 µM | actives 5.9% (n = 77,000);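 active means mean inhibition above about 93%, with at least 55% of replicates each passing it, limit read from the data, passing the limit was not always enough; inconclusive means only one of those two conditions holds; inactive means neither condition holds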
T cruzi growth-2: T. cruzi intracellular proliferation inhibitors, confirmation, cell-based, NIH3T3 host, beta-gal parasite, luminescence, cherry-pick. shares compounds with T cruzi growth-1. T. cruzi beta-gal in NIH3T3, GalScreen luminescence, 90 h. inhibition, % at 8.35 µM. actives 72% (n = 5,600);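 active means mean replicate inhibition above about 95% and at least 55% of replicates individually reaching it, limit read from the data; inconclusive means only one of the two criteria is met; inactive means neither criterion is met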
T cruzi growth-3: inhibitors of intracellular T. cruzi replication, confirmation, NIH3T3 host cells, beta-gal parasites, cherry-pick, set 2; actives 21% (n = 5,600); T. cruzi beta-gal in NIH3T3, GalScreen luminescence, 90 h; AID 651740, 2012; shares compounds with T cruzi growth-1; inhibition, % at 2.09 µM;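 active means mean inhibition above about 95%, with at least 55% of replicates also reaching it, limit read from the data; inconclusive means meets just one of the two conditions; inactive means meets neither condition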;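 further: plate controls were neutral control median for no effect and positive control median for full effect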
NIH3T3 tox: cytotoxicity in mouse NIH/3T3 fibroblasts, confirmation, cytotoxicity control for T. cruzi proliferation inhibitor project, cell-based, cherry-pick, single point. NIH/3T3 viability, CellTiter-Glo ATP luminescence, 90 h. shares compounds with T cruzi growth-1. cytotoxicity (signal decrease), % at 8.35 µM. actives 14% (n = 5,600);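 active means mean signal decrease across replicates above about 35% based on untreated-well scatter, with enough replicates individually passing, limit read from the data; inconclusive means no rule stated though some were filed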;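 further: 0% = median of neutral control wells and 100% = median of positive control wells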
3T3 cytotox 2: NIH/3T3 fibroblast cytotoxicity, confirmation, cytotoxicity control, cell-based, cherry-pick, single point, set 2; shares compounds with T cruzi growth-1; NIH/3T3 viability, CellTiter-Glo ATP luminescence, 90 h; inhibition, % at 24.9 µM; actives 56% (n = 5,600); AID 651744, 2012;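 active means mean loss of cell viability signal at or above a set limit, and enough replicates individually reaching it; inconclusive means meets only the mean limit or only the replicate share; inactive means meets neither condition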;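 further: 0% = median of neutral control wells and 100% = median of positive control wells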
* = called active by the depositor; ? = inconclusive; · = no result given. Only some compounds are listed: those with a hit (about 5.8% of all), similar ones and a draw of the others.

SMILES | IDH1 mut inh | Pf Dd2 growth | GASC1 inh | T cruzi growth-1 | T cruzi growth-2 | T cruzi growth-3 | NIH3T3 tox | 3T3 cytotox 2
CCCC#Cc1ccc([C@H]2[C@@H](C#N)N(C(=O)C3CCC3)[C@H]2CO)cc1 | · | -55.2 | 0.0 | 92.6 | · | · | · | ·
O=C(Nc1sc2c(c1C(=O)NCc1ccco1)CCCC2)c1ccc(Br)cc1 | 0.1 | · | · | · | · | · | · | ·
COc1ccc(S(=O)(=O)N(C)CC(=O)Nc2cccc(SC)c2)cc1C | -0.5 | · | · | · | · | · | · | ·
COc1ccc2c3c([nH]c2c1)[C@H](CO)N(C(=O)Nc1ccc(F)cc1)CC31CN(Cc2ccccc2OC)C1 | · | -53.6 | · | · | · | · | · | ·
OC[C@@H]1[C@@H](c2ccc(/C=C/c3ccccc3)cc2)[C@@H]2CN(Cc3ccncc3)CCCCN12 | · | -2.2 | 2.3 | ? | 99.3* | 73.7 | 28.6 | 106.3*
COc1ccc(S(=O)(=O)Nc2ccc3c(c2)C(=O)N([C@@H](C)CO)C[C@@H](C)[C@H](CN(C)S(=O)(=O)c2ccc(Cl)cc2)OCCCC[C@@H](C)O3)cc1 | 0.7 | -36.8 | -1.1 | ? | 104.9* | 104.2* | 9.6 | 32.7*
Cc1c(NC(=O)CSc2nc3cc(C(=O)N4CCCC4)ccc3s2)c(=O)n(-c2ccccc2)n1C | 0.0 | · | · | · | · | · | · | ·
COc1ccc(S(=O)(=O)N2C[C@H](O)COC[C@H]3O[C@@H](CC(=O)NCc4ccc(Cl)c(Cl)c4)CC[C@@H]32)cc1 | · | 4.3 | -0.9 | 98.1* | 100.1* | 41.5 | 18.3 | 42.4*
C[C@@H]1CN([C@@H](C)CO)C(=O)c2cc(NS(=O)(=O)c3ccc(Cl)cc3)ccc2O[C@@H](C)CCCCO[C@@H]1CN(C)C(=O)Nc1ccccc1 | -0.7 | -78.8 | -0.3 | 100.2* | 97.9* | -2.3 | 13.2 | 24.2*
CCCC#Cc1ccc2c(c1)O[C@@H](CN(C)C(=O)Nc1ccc(OC)cc1)[C@H](C)CN([C@@H](C)CO)S2(=O)=O | · | -43.3 | 0.8 | 92.4 | · | · | · | ·
C[C@H]1CN([C@@H](C)CO)C(=O)c2cccc(NC(=O)Nc3ccc(C(F)(F)F)cc3)c2O[C@@H]1CN(C)Cc1ccc2c(c1)OCO2 | · | 3.5 | · | 97.0 | · | · | · | ·
COc1ccc(S(=O)(=O)NCCc2c[nH]c3ccccc23)c2ccccc12 | 0.3 | · | · | · | · | · | · | ·
C/C=C(\C)C(=O)O[C@@H]1C(C)=C2[C@H]3OC(=O)[C@](C)(O)[C@]3(O)[C@H](OC(=O)C(C)CC)C[C@@](C)(OC(C)=O)[C@@H]2[C@H]1OC(=O)CCCCCCC (stereo partly specified) | 0.4 | · | · | · | · | · | · | ·
C[C@@H]1CCCCO[C@H](CN(C)Cc2ccc3c(c2)OCO3)[C@@H](C)CN([C@@H](C)CO)C(=O)c2cc(NS(=O)(=O)c3ccc(Cl)cc3)ccc2O1 | · | -61.1 | 4.7 | ? | 95.1* | 108.5* | ? | 103.2*
N#Cc1cccc(-c2ccc([C@@H]3[C@@H](CO)N4CCCCN(Cc5ccccc5F)C[C@H]34)cc2)c1 | · | -28.4 | 0.6 | 57.8 | · | · | · | ·
COc1ccc2c3c([nH]c2c1)[C@H](CO)N(C(=O)CN(C)C)CC31CN(Cc2ccncc2)C1 | · | -32.4 | 1.3 | · | · | · | · | ·
CCOC(=O)NC(=O)CSc1nc2ccccc2s1 | -0.4 | · | · | · | · | · | · | ·

Screening data as filed in PubChem.
